Source: ChEMBL document CHEMBL3098111, “Discovery of 2,5-diarylnicotinamides as selective orexin-2 receptor antagonists (2-SORAs)” (Bioorg Med Chem Lett, 2013)
Calls of active or inactive are those of the source. The rule behind the calls is not given here.

What was measured:
[1] = target: Histamine H1 receptor (Homo sapiens) (UniProt P35367); assay: Inhibition of human histamine H1 receptor at 10 uM relative to control
[2] = target: Neutrophil elastase (Homo sapiens) (UniProt P08246); assay: Inhibition of human neutrophil elastase 2 at 30 uM relative to control
[3] = target: Muscarinic acetylcholine receptor M5 (Homo sapiens) (UniProt P08912); assay: Inhibition of human muscarinic M5 receptor at 10 uM relative to control
[4] = target: Neuropeptide Y receptor type 2 (Homo sapiens) (UniProt P49146); assay: Inhibition of human neuropeptide YY2 receptor at 10 uM relative to control
Gallus gallus = organism: Gallus gallus; assay: Inhibition of chicken MT receptor at 10 uM relative to control
[5] = target: Prostaglandin E2 receptor EP3 subtype (Homo sapiens) (UniProt P43115); assay: Inhibition of human prostanoid EP3 receptor at 10 uM relative to control
Rattus norvegicus [6] = organism: Rattus norvegicus; assay: Inhibition of rat sodium channel site 2 at 10 uM relative to control
[7] = target: Peroxisome proliferator-activated receptor alpha (Homo sapiens) (UniProt Q07869); assay: Inhibition of human PPARalpha at 10 uM relative to control
Rattus norvegicus [8] = organism: Rattus norvegicus; assay: Inhibition of rat GABAA central type receptor muscimol binding site at 10 uM relative to control
[9] = target: D(4) dopamine receptor (Homo sapiens) (UniProt P21917); assay: Inhibition of human dopamine D4.4 receptor at 10 uM relative to control
[10] = target: Muscarinic acetylcholine receptor M1 (Homo sapiens) (UniProt P11229); assay: Inhibition of human muscarinic M1 receptor at 10 uM relative to control
[11] = target: Pro-epidermal growth factor (Homo sapiens) (UniProt P01133); assay: Inhibition of human EGF at 10 uM relative to control
[12] = target: D(1B) dopamine receptor (Homo sapiens) (UniProt P21918); assay: Inhibition of human dopamine D5 receptor at 10 uM relative to control
Rattus norvegicus [13] = organism: Rattus norvegicus; assay: Inhibition of rat ATP-sensitive potassium channel at 10 uM relative to control
[14] = target: Alpha-2A adrenergic receptor (Homo sapiens) (UniProt P08913); assay: Inhibition of human alpha2A adrenergic receptor at 10 uM relative to control
[15] = target: D(1A) dopamine receptor (Homo sapiens) (UniProt P21728); assay: Inhibition of human dopamine D1 receptor at 10 uM relative to control
[16] = target: Epidermal growth factor receptor (Homo sapiens) (UniProt P00533); assay: Inhibition of human EGF receptor at 10 uM relative to control
[17] = target: Glutamate NMDA receptor (Rattus norvegicus) (UniProt P35439+Q00959+Q00960+Q00961+Q62645+Q8VHN2+Q9R1M7); assay: Inhibition of rat NMDA receptor phencyclidine binding site at 10 uM relative to control; format: protein-complex assay
[18] = target: Nitric oxide synthase, inducible (Mus musculus) (UniProt P29477); assay: Inhibition of mouse iNOS at 10 uM relative to control
Oryctolagus cuniculus [19] = organism: Oryctolagus cuniculus; assay: Inhibition of rabbit monoamine transporter at 0.1 uM relative to control
[20] = target: Type-2 angiotensin II receptor (Homo sapiens) (UniProt P50052); assay: Inhibition of human angiotensin AT2 receptor at 10 uM relative to control
D(3) dopamine receptor [21] = target: T1, D(3) dopamine receptor (Homo sapiens, UniProt P35462); assay: Inhibition of human dopamine D3 receptor at 10 uM relative to control
[22] = target: Melanocortin receptor 5 (Homo sapiens) (UniProt P33032); assay: Inhibition of human MC5 receptor at 10 uM relative to control
Caspase-3 (Homo sapiens) = Caspase-3 (Homo sapiens) (UniProt P42574); assay: Inhibition of human caspase 3 at 10 uM relative to control
[23] = target: Cannabinoid receptor 1 (Homo sapiens) (UniProt P21554); assay: Inhibition of human CB1 receptor at 10 uM relative to control
[24] = target: 5-hydroxytryptamine receptor 4 (Cavia porcellus) (UniProt O70528); assay: Inhibition of guinea pig 5-HT4 receptor at 10 uM relative to control
Mu-type opioid receptor = Mu-type opioid receptor (Homo sapiens, UniProt P35372); assay: Inhibition of human mu opioid receptor at 1 uM relative to control
[25] = target: Polyunsaturated fatty acid lipoxygenase ALOX12 (Homo sapiens) (UniProt P18054); assay: Inhibition of human 12-lipoxygenase at 10 uM relative to control
Cricetinae = assay: Inhibition of hamster ATP-sensitive potassium channel at 10 uM relative to control
Oryctolagus cuniculus [26] = organism: Oryctolagus cuniculus; assay: Inhibition of rabbit monoamine transporter at 1 uM relative to control
Rattus norvegicus [27] = organism: Rattus norvegicus; assay: Inhibition of rat GABAA chloride channel TBOB binding site at 10 uM relative to control
[28] = target: Natriuretic peptides A (Cavia porcellus) (UniProt P27596); assay: Inhibition of guinea pig atrial natriuretic factor at 10 uM relative to control; settings: Cardiac atrium
[29] = target: Phosphodiesterase 3 (Homo sapiens) (UniProt Q14432+Q13370); assay: Inhibition of human PDE3 at 100 uM relative to control; format: protein assay
Rattus norvegicus [30] = organism: Rattus norvegicus; assay: Inhibition of rat strychnine-sensitive glycine receptor at 10 uM relative to control
[31] = target: Alpha-1D adrenergic receptor (Homo sapiens) (UniProt P25100); assay: Inhibition of human alpha1D adrenergic receptor at 10 uM relative to control
[32] = target: Platelet-activating factor receptor (Homo sapiens) (UniProt P25105); assay: Inhibition of human PAF receptor at 10 uM relative to control
[33] = target: Somatostatin receptor type 5 (Homo sapiens) (UniProt P35346); assay: Inhibition of human SST5 receptor at 10 uM relative to control
Rattus norvegicus [34] = assay: Antiinsomnic activity in rat EEG model assessed as increase in REM sleep time at 15 mg/kg, po; format: functional, organism-based; set-up: dose 15 mg/kg
Outline: (§1)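 Rats with EEG telemetry given 15 mg/kg orally during their active period, vehicle 20% Vitamin E TPGS in water. Sleep architecture (active wake, light sleep, delta and REM sleep) scored from EEG.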

Rattus norvegicus [35] = assay: Antiinsomnic activity in rat EEG model assessed as decrease in light sleep time at 15 mg/kg, po; format: functional, organism-based; set-up: dose 15 mg/kg; outline: as §1
[36] = target: Thyrotropin-releasing hormone receptor (Rattus norvegicus) (UniProt Q01717); assay: Inhibition of rat TRH receptor at 10 uM relative to control
[37] = target: Histamine H4 receptor (Homo sapiens) (UniProt Q9H3N8); assay: Inhibition of human histamine H4 receptor at 10 uM relative to control
[38] = target: 5-hydroxytryptamine receptor 3A (Homo sapiens) (UniProt P46098); assay: Inhibition of human 5-HT3 receptor at 10 uM relative to control
[39] = target: Inositol 1,4,5-trisphosphate-gated calcium channel ITPR1 (Rattus norvegicus) (UniProt P29994); assay: Inhibition of rat IP3 receptor at 10 uM relative to control
Rattus norvegicus [40] = organism: Rattus norvegicus; assay: Inhibition of rat choline transporter at 10 uM relative to control
D(3) dopamine receptor [41] = target: T1, D(3) dopamine receptor; assay: Inhibition of human dopamine D3 receptor at 1 uM relative to control

T1 sequence (P35462 whole entry): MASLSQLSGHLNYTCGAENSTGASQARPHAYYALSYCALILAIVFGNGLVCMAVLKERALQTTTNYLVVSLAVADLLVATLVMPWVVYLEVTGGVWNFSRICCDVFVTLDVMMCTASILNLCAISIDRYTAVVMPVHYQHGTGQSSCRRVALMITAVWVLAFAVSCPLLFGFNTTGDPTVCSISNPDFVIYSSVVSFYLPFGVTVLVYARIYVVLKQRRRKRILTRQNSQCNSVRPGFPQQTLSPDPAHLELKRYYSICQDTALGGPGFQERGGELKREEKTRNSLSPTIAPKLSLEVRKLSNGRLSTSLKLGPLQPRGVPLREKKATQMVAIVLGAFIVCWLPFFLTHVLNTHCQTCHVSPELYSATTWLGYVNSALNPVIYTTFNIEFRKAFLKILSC
Chain of D(1B) dopamine receptor (Homo sapiens) (P21918 whole entry): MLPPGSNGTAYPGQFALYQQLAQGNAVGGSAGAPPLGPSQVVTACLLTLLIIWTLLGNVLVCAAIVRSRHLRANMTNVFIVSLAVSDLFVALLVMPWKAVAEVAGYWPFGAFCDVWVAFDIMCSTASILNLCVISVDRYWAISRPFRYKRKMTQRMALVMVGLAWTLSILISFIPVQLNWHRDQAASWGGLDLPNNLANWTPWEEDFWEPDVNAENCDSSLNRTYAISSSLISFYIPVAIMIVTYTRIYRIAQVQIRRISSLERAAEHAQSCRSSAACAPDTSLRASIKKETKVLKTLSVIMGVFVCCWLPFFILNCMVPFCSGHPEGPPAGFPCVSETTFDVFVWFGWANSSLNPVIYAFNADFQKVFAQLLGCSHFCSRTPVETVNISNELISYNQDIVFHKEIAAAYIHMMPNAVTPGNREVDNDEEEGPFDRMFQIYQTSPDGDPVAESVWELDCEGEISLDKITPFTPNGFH
Chain of D(4) dopamine receptor (Homo sapiens) (P21917 whole entry): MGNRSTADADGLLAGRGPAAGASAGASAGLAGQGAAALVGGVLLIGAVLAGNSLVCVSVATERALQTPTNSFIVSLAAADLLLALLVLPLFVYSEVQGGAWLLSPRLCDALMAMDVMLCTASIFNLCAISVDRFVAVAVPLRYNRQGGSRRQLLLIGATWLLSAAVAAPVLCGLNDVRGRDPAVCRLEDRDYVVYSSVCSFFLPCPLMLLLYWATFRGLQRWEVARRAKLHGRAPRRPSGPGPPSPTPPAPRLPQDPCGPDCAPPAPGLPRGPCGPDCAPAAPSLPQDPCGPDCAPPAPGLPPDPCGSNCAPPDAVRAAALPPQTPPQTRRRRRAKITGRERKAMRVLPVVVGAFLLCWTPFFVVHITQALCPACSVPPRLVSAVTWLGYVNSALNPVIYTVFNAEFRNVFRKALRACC
Chain of Pro-epidermal growth factor (Homo sapiens) (P01133 whole entry): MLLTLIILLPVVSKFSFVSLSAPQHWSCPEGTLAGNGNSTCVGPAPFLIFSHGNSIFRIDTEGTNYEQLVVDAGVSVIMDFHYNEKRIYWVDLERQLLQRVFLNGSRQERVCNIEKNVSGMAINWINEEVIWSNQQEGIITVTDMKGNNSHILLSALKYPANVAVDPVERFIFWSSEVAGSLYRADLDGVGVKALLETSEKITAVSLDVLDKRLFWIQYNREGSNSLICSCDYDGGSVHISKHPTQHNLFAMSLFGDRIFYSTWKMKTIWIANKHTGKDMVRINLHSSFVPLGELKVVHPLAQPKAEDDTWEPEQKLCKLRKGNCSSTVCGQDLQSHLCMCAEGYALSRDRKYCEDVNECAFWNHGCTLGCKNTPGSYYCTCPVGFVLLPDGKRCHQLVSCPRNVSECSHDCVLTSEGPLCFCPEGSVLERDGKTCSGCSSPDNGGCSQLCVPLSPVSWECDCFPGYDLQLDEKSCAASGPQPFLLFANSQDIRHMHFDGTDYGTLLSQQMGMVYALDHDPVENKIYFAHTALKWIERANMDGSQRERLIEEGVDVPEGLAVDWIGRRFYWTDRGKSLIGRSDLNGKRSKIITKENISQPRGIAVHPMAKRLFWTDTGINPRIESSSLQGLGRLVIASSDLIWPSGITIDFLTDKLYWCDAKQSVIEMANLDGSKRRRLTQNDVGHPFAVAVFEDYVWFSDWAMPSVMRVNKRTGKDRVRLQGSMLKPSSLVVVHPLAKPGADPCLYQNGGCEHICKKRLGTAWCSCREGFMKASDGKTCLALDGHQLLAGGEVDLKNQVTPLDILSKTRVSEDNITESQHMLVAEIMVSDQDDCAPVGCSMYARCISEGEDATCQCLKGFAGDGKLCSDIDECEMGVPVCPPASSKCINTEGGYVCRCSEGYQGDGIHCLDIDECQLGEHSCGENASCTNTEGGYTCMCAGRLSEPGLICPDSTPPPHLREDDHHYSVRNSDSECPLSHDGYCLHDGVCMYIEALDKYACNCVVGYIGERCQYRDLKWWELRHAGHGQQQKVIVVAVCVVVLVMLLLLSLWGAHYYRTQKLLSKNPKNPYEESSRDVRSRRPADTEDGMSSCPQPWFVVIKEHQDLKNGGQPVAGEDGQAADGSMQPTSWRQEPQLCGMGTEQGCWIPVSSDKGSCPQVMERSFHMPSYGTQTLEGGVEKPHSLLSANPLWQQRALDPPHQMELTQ
Chain of Cannabinoid receptor 1 (Homo sapiens) (P21554 whole entry): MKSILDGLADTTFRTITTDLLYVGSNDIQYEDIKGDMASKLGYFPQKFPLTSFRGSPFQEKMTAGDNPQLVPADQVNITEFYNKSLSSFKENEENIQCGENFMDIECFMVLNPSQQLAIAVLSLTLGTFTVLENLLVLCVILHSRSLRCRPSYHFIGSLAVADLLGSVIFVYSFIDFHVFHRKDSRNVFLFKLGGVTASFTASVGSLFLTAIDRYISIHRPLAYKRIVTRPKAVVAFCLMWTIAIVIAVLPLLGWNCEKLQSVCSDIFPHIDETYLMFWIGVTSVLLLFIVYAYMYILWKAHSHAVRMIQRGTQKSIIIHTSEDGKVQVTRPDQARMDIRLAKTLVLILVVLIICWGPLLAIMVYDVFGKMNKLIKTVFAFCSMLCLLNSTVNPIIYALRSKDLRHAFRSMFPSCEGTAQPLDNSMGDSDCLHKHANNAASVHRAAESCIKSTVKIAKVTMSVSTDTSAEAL
Chain of Nitric oxide synthase, inducible (Mus musculus) (P29477 whole entry): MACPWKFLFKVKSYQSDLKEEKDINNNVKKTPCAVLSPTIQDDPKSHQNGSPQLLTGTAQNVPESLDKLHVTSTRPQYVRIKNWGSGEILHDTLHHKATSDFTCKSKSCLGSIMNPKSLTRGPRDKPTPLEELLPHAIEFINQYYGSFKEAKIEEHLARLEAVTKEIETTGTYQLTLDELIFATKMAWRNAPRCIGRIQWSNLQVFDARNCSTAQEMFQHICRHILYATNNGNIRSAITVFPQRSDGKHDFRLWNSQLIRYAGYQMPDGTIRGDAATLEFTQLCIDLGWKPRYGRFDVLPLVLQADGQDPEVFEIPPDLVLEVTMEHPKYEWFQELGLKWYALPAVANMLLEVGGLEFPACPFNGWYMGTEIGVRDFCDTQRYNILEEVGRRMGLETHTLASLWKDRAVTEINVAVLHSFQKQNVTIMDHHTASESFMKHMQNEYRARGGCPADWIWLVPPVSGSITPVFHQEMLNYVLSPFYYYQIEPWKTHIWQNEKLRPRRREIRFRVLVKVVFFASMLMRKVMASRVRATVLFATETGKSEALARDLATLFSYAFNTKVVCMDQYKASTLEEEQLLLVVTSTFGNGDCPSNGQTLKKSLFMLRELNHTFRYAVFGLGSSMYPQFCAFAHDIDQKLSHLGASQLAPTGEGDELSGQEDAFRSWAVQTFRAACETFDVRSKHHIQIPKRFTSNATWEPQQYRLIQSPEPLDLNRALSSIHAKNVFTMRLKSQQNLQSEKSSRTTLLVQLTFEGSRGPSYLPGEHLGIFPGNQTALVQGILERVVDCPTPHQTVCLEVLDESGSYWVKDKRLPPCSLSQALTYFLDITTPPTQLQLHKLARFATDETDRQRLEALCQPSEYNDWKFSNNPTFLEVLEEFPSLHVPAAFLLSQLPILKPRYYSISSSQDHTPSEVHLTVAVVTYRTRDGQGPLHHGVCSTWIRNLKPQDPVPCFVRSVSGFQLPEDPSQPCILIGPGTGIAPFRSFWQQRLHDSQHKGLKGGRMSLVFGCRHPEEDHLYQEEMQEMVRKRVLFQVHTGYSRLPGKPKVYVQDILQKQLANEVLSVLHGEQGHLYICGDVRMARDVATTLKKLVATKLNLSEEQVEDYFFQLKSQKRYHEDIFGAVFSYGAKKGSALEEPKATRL
Chain of Thyrotropin-releasing hormone receptor (Rattus norvegicus) (Q01717 whole entry): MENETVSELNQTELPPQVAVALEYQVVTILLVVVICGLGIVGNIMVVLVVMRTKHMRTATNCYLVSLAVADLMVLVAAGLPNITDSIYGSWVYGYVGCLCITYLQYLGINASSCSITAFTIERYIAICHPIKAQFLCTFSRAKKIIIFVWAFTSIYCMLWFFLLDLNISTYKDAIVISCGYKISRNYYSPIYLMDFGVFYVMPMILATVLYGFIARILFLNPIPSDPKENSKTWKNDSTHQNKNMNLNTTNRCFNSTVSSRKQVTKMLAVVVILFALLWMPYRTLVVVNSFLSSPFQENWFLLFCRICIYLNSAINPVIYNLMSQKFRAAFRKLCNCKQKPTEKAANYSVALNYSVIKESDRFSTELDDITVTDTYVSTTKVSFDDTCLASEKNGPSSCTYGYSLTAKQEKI
Chain of Natriuretic peptides A (Cavia porcellus) (P27596 whole entry): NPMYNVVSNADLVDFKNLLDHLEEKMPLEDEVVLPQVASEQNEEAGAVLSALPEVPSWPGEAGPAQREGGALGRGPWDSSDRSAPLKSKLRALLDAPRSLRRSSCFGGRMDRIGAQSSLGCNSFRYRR
Chain of Caspase-3 (Homo sapiens) (P42574 29-175 limits assumed): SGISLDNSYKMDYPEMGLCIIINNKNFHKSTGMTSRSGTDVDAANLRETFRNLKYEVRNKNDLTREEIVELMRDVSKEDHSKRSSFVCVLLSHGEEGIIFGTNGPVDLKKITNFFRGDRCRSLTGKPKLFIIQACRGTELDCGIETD
Chain of Caspase-3 (Homo sapiens) (P42574 176-277 limits assumed): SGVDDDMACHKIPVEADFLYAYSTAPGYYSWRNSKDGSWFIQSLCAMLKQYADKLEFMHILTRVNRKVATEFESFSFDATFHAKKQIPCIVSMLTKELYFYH

## COc1ccc(CNC(=O)c2cc(-c3cc(Cl)cc(Cl)c3)cnc2-c2cccnc2)cc1OC
[1]
  inhibition: 10%
[2]
  inhibition: -2%
[3]
  inhibition: 1%
[4]
  inhibition: 0%
Gallus gallus
  inhibition: 22%
[5]
  inhibition: 19%
Rattus norvegicus [6]
  inhibition: 39%
[7]
  inhibition: 5%
Rattus norvegicus [8]
  inhibition: 9%
[9]
  inhibition: 3%
[10]
  inhibition: 0%
[11]
  inhibition: 7%
[12]
  inhibition: 3%
Rattus norvegicus [13]
  inhibition: 0%
[14]
  inhibition: 19%
[15]
  inhibition: 2%
[16]
  inhibition: 10%
[17]
  inhibition: 5%
[18]
  inhibition: 2%
Oryctolagus cuniculus [19]
  inhibition: 7%
[20]
  inhibition: 18%
D(3) dopamine receptor [21]
  inhibition: 51%
[22]
  inhibition: 9%
Caspase-3 (Homo sapiens)
  inhibition: -1%
[23]
  inhibition: 10%
[24]
  inhibition: 22%
Mu-type opioid receptor
  inhibition: 26%
[25]
  inhibition: 11%
Cricetinae
  inhibition: 0%
Oryctolagus cuniculus [26]
  inhibition: 20%
Rattus norvegicus [27]
  inhibition: 8%
[28]
  inhibition: 1%
[29]
  inhibition: 0%
Rattus norvegicus [30]
  inhibition: -5%
[31]
  inhibition: 26%
[32]
  inhibition: 31%
[33]
  inhibition: 14%
Rattus norvegicus [34]
  Activity: Active
Rattus norvegicus [35]
  Activity: Active
[36]
  inhibition: -3%
[37]
  inhibition: 9%
[38]
  inhibition: -3%
[39]
  inhibition: 0%
Rattus norvegicus [40]
  inhibition: 1%
D(3) dopamine receptor [41]
  inhibition: 19%
